Apaf-1 inh: inhibitors of human Apaf-1 apoptosome, primary screen, biochemical, DEVD-Rh110 fluorescence, uHTS; Apoptotic protease-activating factor 1 (Homo sapiens), O14727; AID 489030, 2010; reconstituted apoptosome caspase-3 activity; actives 0.71% (n = 330,000); inhibition, % at 20 µM; active = inhibition of at least 40% at 20 µM;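 note: plate controls were DMSO wells for no effect and DEVD-CHO caspase inhibitor wells for full effect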
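System – cell-free apoptosome with Apaf-1, procaspase-3 and caspase-9 · Buffer or medium – pH 7.5 Hepes buffer with CHAPS, BSA, DTT · Also added – cytochrome c with DEVD-Rh110 · Times – 30 min compound preincubation, 50 min activation, room temperature · Technique – Rh110 fluorescence intensity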
SUMO HTRF inh: inhibitors of in vitro SUMOylation cascade, primary screen, biochemical, HTRF, uHTS. SUMO-conjugating enzyme UBC9 (Homo sapiens), P63279. HTRF SUMOylation assay, SAE1/SAE2 + UBC9. inhibition, % at 35 µM. actives 0.36% (n = 290,000); in the data active = inhibition above about 50%, passing the limit was not always enough
Target sequence (P63279 whole entry, looked up): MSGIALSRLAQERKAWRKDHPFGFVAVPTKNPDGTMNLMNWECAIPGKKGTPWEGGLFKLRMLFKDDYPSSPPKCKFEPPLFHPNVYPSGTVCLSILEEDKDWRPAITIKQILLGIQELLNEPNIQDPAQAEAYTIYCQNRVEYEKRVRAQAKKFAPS
PAD4 FP inh: human PAD4 inhibitors, primary screen, biochemical, fluorescence polarization, 1536-well format. Protein-arginine deiminase type-4 (Homo sapiens), Q9UM07. recombinant PAD4, RCA probe fluorescence polarization. inhibition, % at 6.36 µM. actives 0.41% (n = 330,000);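 active = percent inhibition above a cutoff equal to the mean of all tested compounds plus 3 SD, cut at about 15% in these data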;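 note: 0% = PAD4 with RCA probe and DMSO and 100% = probe without PAD4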
TDP2 inh: human TDP2 enzyme inhibitors, primary screen, biochemical, epi absorbance, recombinant enzyme; Tyrosyl-DNA phosphodiesterase 2 (Homo sapiens), O95551; T5PNP hydrolysis, p-nitrophenol absorbance 415 nm; inhibition, % at 12.8 µM; actives 0.34% (n = 370,000); AID 720702, 2013;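 active = inhibition above the mean of all tested compounds plus 3 SD, set per campaign, cut at about 25% in these data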;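 note: 0% = DMSO with enzyme and 100% = buffer with substrate but no TDP2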
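Test system: human TDP2 enzyme; Input: 120 nM TDP2 per well; Buffer or medium: Mg2+-containing Tris-HCl buffer, pH 7.5; Reagent: 5 mM T5PNP; Dosing: 12.8 µM single point, 1% DMSO; Incubation: reaction 2 h, 37 °C; Detection: p-Nitrophenol epi absorbance; Read-out: % inhibition relative to enzyme-containing and enzyme-free wells; Replicates: single well per compound.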
GSTO1 counter: inhibitors of recombinant GSTO1, primary screen, counter-screen for RBBP9 inhibitor project, biochemical, fluorescence polarization. activity-based probe fluorescence polarization. Glutathione S-transferase omega-1 (Homo sapiens), P78417. inhibition, % at 5.96 µM. actives 1.1% (n = 300,000);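 active = inhibition above the campaign mean inhibition plus 3 SD, cut at about 35% in these data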;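 note: 0% = GSTO1-1 with DMSO and 100% = wells lacking GSTO1-1 enzyme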
Target sequence (P78417 whole entry, looked up): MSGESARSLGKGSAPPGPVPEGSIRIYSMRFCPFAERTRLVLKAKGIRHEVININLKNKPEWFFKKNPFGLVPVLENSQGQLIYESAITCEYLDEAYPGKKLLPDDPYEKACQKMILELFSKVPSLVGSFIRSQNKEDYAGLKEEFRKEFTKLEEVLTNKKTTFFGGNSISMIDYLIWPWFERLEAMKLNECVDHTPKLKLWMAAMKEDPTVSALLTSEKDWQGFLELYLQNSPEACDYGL
GASC-1 inh: inhibitors of GASC-1 histone demethylase, primary screen, biochemical, fluorescence, DELFIA europium; Lysine-specific demethylase 4C (Homo sapiens), Q9H3R0; GST-JMJD2C(1-420) H3K9me3 demethylation; inhibition, % at 2.35 µM; actives 0.069% (n = 330,000);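 active = more than half of a compound's replicate wells show inhibition beyond 50%, single wells judged on their own value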;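 note: signal counts dimethyl H3K9 product captured on neutravidin plate; 0% = median of DMSO wells and 100% = 0.3 times that DMSO median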
* marks the source's active call; other numbers are inactive results; x = no result given. This is a sample that favours compounds with a hit; in the whole collection about 1.6% have one here.

SMILES | Apaf-1 inh | SUMO HTRF inh | PAD4 FP inh | TDP2 inh | GSTO1 counter | GASC-1 inh
O=C1C=C(c2ccc(Oc3ccccc3)cc2)C[C@@H](c2ccc(F)cc2)C1 | 6 | x | 0 | 6 | x | 4
O=C1CCC[C@H]2C[C@H](NCc3ccc(Cl)cc3)CC[C@]23CCCN13 | x | x | x | -10 | x | x
Cc1nc(Cl)c(C(=O)NCc2ccccc2)c(C)c1Cl | -6 | -5 | 2 | -1 | 6 | 3
Cc1ccc(Nc2nc(N)nc(CN3CCC(C)CC3)n2)c(C)c1 | 15 | x | -3 | -4 | -6 | 5
CCCCNC(=O)C[C@H]1C[C@@]2(C(=O)OC)C(=C[C@H](C(C)(C)C)O[C@@H]2C)N(Cc2cccc3ccccc23)C1=O | x | x | x | 4 | x | x
O=C(Nc1ccccc1O)c1cc(S(=O)(=O)N2CCOCC2)c(Cl)cc1Cl | -4 | 60* | 0 | -5 | 10 | 2
Cc1ccc(NC(=O)c2ccc(CN3CCc4ccccc4C3)cc2)cc1 | 48* | 1 | -1 | -5 | 1 | 1
COC1=C(Br)C(=O)c2ncccc2C1=O | x | x | x | 94* | x | x
CCCCC1=CC2=CC(=O)C(C)(OC(=O)c3cnc4ccccc4n3)C(=O)C2=CO1 (stereo not drawn) | 3 | 7 | 31* | x | 29 | 2
CC1CC(C)CN(CC(O)COCCOc2ccc(Br)cc2)C1 (stereo not drawn) | 1 | 0 | 0 | -12 | 2 | -2
Cc1ccccc1N1CCN(S(=O)(=O)c2ccc3c(c2)oc(=O)n3C)CC1 | x | x | x | -7 | x | x
Cc1cc(NC(=O)c2ccc(NS(=O)(=O)c3ccc(F)cc3)cc2)no1 | x | x | x | 10 | x | x
COc1ccccc1N1C(=O)c2ccc(C(=O)Nc3ccc(F)cc3)cc2C1=O | 5 | -6 | -2 | -10 | -5 | 7
Cc1nnc(NC(=O)CSc2nc3ccccc3o2)s1 | -14 | 5 | 3 | 8 | 37* | 26
CCOC(=O)COc1ccc(C(C)c2ccc(NC(=O)OC(C)(C)C)cc2)cc1 (stereo not drawn) | x | x | x | 6 | x | x
CN(C)C(=O)c1ccc2c(c1[N+](=O)[O-])C(=O)c1ccccc1C2=O | 10 | 0 | -2 | -6 | 36* | 4
COCC(C)NC(=O)NC1(C(F)(F)F)Oc2ccc(Cl)cc2O1 (stereo not drawn) | 9 | 15 | 1 | 3 | 36* | 1
CCCCn1c(SCC(N)=O)nc2c(sc3ccccc32)c1=O | -1 | 12 | 2 | 1 | 50* | 8
O=C(O)C1OC(Oc2cc3oc(-c4ccccc4)cc(=O)c3c(O)c2O)C(O)C(O)C1O (stereo not drawn) | -5 | 9 | -3 | 10 | 37* | -2
Cc1c(Cc2ccccc2)c(=O)n2c([nH]c3ccccc32)c1C#N | 21 | 29 | -1 | 10 | -62 | 0
O=C(NCc1n[nH]c(=S)n1-c1cccc(Cl)c1)c1ccc(S(=O)(=O)N2CCCCC2)cc1 | 6 | 8 | 2 | 7 | -4 | 84*
Oc1c(Cl)cc(Cl)cc1/C=N/NC(=S)NC1CC2C=CC1C2 (stereo not drawn) | 1 | 55* | 1 | 12 | -30 | 5
C#CCOCCOCCOCCNc1nc(N2CCN(C(=O)CCCCCCCCCCNC(=O)[C@H](CO)n3cc(CCCSC)nn3)CC2)nc(N2CCN(C(=O)CCCCCCCCCCNC(=O)[C@@H]([C@H](C)O)n3cc(C)nn3)CC2)n1 | 32 | x | 5 | x | -35 | x
COc1ccc(-c2c(C(F)(F)F)[nH]n3c(=O)cc(-c4ccccc4)nc23)cc1 | 7 | 51* | -3 | 0 | 23 | 3
